Results from ChEMBL document CHEMBL3272112, “Cycloalkanones. 8. Hypocholesterolemic activity of long-chain ketones related to pentadecanone” (J Med Chem, 1976).

Key:
Rattus norvegicus [1] = assay: Hypocholesterolemic activity in Sprague-Dawley rat assessed as serum cholesterol level at 10 mg/kg/day, po administered via intubation measured on day 10 by Liebermann-Burchard method relative to control; type: functional
How it was run: (§1)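 Male Sprague-Dawley rats given compound homogenized in 1% CMC once daily at 11:00 a.m. by oral intubation needle (0.2 cc), doses calculated on weekly body weights; tail-vein blood drawn 24 h after last dose; nonhemolyzed serum (30 μ) assayed by modified Liebermann-Burchard method; N = 8; % of control, mean ± SD; Student's t test.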

Rattus norvegicus [2] = assay: Toxicity in Sprague-Dawley rat assessed as increase in body weight at 10 mg/kg/day measured on day 10 (reference value: 160 +/- 13%); type: organism-based; conditions: in vivo
Rattus norvegicus [3] = assay: Hypocholesterolemic activity in Sprague-Dawley rat assessed as serum cholesterol level at 5 mg/kg/day, po administered via intubation measured on day 10 by Liebermann-Burchard method relative to control; type: functional; how it was run: as §1
Rattus norvegicus [4] = assay: Hypocholesterolemic activity in Sprague-Dawley rat assessed as serum cholesterol level at 50 mg/kg/day, po administered via intubation measured on day 10 by Liebermann-Burchard method relative to control; type: functional; how it was run: as §1
Rattus norvegicus [5] = assay: Toxicity in Sprague-Dawley rat assessed as increase in body weight at 1 mg/kg/day administered for 16 days measured on day 16 post last dose (reference value: 195 +/- 16%); type: organism-based; conditions: in vivo, 384 h
Rattus norvegicus [6] = assay: Toxicity in Sprague-Dawley rat assessed as food intake at 5 mg/kg/day measured after 1 week (reference value: 20.9 +/- 4.9 g/day); type: organism-based; conditions: in vivo, 168 h
Rattus norvegicus [7] = assay: Toxicity in Sprague-Dawley rat assessed as food intake at 50 mg/kg/day measured after 1 week (reference value: 20.9 +/- 4.9 g/day); type: organism-based; conditions: in vivo, 168 h
Rattus norvegicus [8] = assay: Toxicity in Sprague-Dawley rat assessed as food intake at 5 mg/kg/day measured after 2 weeks (reference value: 24.8 +/- 1.1 g/day); type: organism-based; conditions: in vivo, 336 h
Rattus norvegicus [9] = assay: Toxicity in Sprague-Dawley rat assessed as food intake at 20 mg/kg/day measured after 2 weeks (reference value: 24.8 +/- 1.1 g/day); type: organism-based; conditions: in vivo, 336 h
Rattus norvegicus [10] = assay: Toxicity in Sprague-Dawley rat assessed as change in kidney weight at 10 mg/kg/day administered for 16 days measured on day 16 post last dose relative to total body weight (reference value: 0.91 +/- 0.10%); type: organism-based; conditions: in vivo, 384 h
Rattus norvegicus [11] = assay: Toxicity in Sprague-Dawley rat assessed as change in heart weight at 10 mg/kg/day administered for 16 days measured on day 16 post last dose relative to total body weight (reference value: 0.39 +/- 0.04%); type: organism-based; conditions: in vivo, 384 h
Rattus norvegicus [12] = assay: Toxicity in Sprague-Dawley rat assessed as increase in epididymis and vas deferens weight at 10 mg/kg/day administered for 16 days measured on day 16 post last dose relative to total body weight (reference value: 0.22 +/- 0.04%); type: organism-based; conditions: in vivo, 384 h
Rattus norvegicus [13] = assay: Toxicity in Sprague-Dawley rat assessed as effect on lipid level in liver at 10 mg/kg/day measured after 16 days (reference value: 100 +/- 13%); type: organism-based; conditions: in vivo, 384 h
Rattus norvegicus [14] = assay: Effect on serum triglyceride level in Sprague-Dawley rat at 10 mg/kg/day measured on day 16 (reference value: 100 +/- 21%); type: functional
Rattus norvegicus [15] = assay: Effect on serum triglyceride level in Sprague-Dawley rat at 20 mg/kg/day measured on day 14 (reference value: 100 +/- 21%); type: functional
Rattus norvegicus [16] = species: Rattus norvegicus; assay: Disruption of rat liver cell membrane assessed as unlysed cells at 25 mg per gram of tissue measured at 15 mins (reference value: 91 +/- 6%); type: functional
How it was run: (§2)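 Rat liver 10% homogenate in 0.25 M sucrose + 0.001 M EDTA, pH 7.2, incubated at 37°C with Hanke's buffer pH 7.2 and drug suspended in 1% CMC (dose as mg drug per g wet liver); turbidity read as absorbance at 660 nm over 0–4 hr, falling absorbance taken as lysis; expressed as % unlysed cells; vehicle 1% CMC control.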

Rattus norvegicus [17] = species: Rattus norvegicus; assay: Disruption of rat liver cell membrane assessed as unlysed cells at 5 mg per gram of tissue measured at 30 mins (reference value: 93 +/- 7%); type: functional; how it was run: as §2
Rattus norvegicus [18] = species: Rattus norvegicus; assay: Disruption of rat liver cell membrane assessed as unlysed cells at 10 mg per gram of tissue measured at 1 hr (reference value: 90 +/- 4%); type: functional; how it was run: as §2
Rattus norvegicus [19] = species: Rattus norvegicus; assay: Disruption of rat liver cell membrane assessed as unlysed cells at 5 mg per gram of tissue measured at 2 hrs (reference value: 77 +/- 8%); type: functional; how it was run: as §2
Rattus norvegicus [20] = species: Rattus norvegicus; assay: Disruption of rat liver cell membrane assessed as unlysed cells at 10 mg per gram of tissue measured at 2 hrs (reference value: 77 +/- 8%); type: functional; how it was run: as §2
Rattus norvegicus [21] = species: Rattus norvegicus; assay: Disruption of rat liver cell membrane assessed as unlysed cells at 25 mg per gram of tissue measured at 2 hrs (reference value: 77 +/- 8%); type: functional; how it was run: as §2
Rattus norvegicus [22] = species: Rattus norvegicus; assay: Disruption of rat liver cell membrane assessed as unlysed cells at 5 mg per gram of tissue measured at 4 hrs (reference value: 17 +/- 4%); type: functional; how it was run: as §2
Rattus norvegicus [23] = species: Rattus norvegicus; assay: Disruption of rat liver cell membrane assessed as unlysed cells at 25 mg per gram of tissue measured at 4 hrs (reference value: 17 +/- 4%); type: functional; how it was run: as §2
Rattus norvegicus [24] = species: Rattus norvegicus; assay: Disruption of rat liver lysosomal membrane assessed as free acid phosphatase activity at 5 mg per gram of tissue measured after 1 hr (reference value: 100 +/- 16%); type: functional, tissue-based
How it was run: (§3)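 10% rat liver homogenate incubated with Hanke's buffer pH 7.2 and drug suspension in 1% CMC in a shaker at 37°C; aliquot removed after 1 hr and percent free (unbound) acid phosphatase activity determined as an index of lysosomal membrane rupture.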

Rattus norvegicus [25] = species: Rattus norvegicus; assay: Disruption of rat liver lysosomal membrane assessed as free acid phosphatase activity at 10 mg per gram of tissue measured after 1 hr (reference value: 100 +/- 16%); type: functional, tissue-based; how it was run: as §3
[26] = Toxicity in CF1 mouse; type: organism-based; conditions: in vivo
How it was run: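 Male CF1 mice; acute lethality measured and LD50 calculated by the Litchfield and Wilcoxon method.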

Rattus norvegicus [27] = assay: Toxicity in Sprague-Dawley rat assessed as atrophy of epididymis at 10 mg/kg/day administered for 16 days measured on day 16 post last dose; type: organism-based; conditions: in vivo, 384 h
Rattus norvegicus [28] = assay: Toxicity in Sprague-Dawley rat assessed as atrophy of vas deferens at 10 mg/kg/day administered for 16 days measured on day 16 post last dose; type: organism-based; conditions: in vivo, 384 h
Rattus norvegicus [29] = assay: Toxicity in Sprague-Dawley rat assessed as atrophy of vesicular gland at 10 mg/kg/day administered for 16 days measured on day 16 post last dose; type: organism-based; conditions: in vivo, 384 h
Rattus norvegicus [30] = assay: Uterotrophic activity in ovariectomized weaned Sprague-Dawley rat assessed as uterine weight at 10 mg/kg/day measured after 3 days (reference value: 100 +/- 15%); type: ADME, organism-based, Uterus; conditions: in vivo, 72 h
How it was run: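 Weaned rats were ovariectomized and left untreated for 3 days. They were then dosed for 3 days with 17-ethinylestradiol 10 µg/kg/day or test compound 10 mg/kg/day, with 1% CMC as the vehicle control. Rats were then killed and the uterus removed, trimmed and weighed. Results are % of control uterine weight, mean ± SD; N = 7; Student's t test.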

Rattus norvegicus [31] = assay: Toxicity in Sprague-Dawley rat assessed as estrogenic activity at 10 mg/kg/day; type: organism-based; conditions: in vivo
How it was run: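 Weaned rats ovariectomized, left 3 days, then given 10 mg/kg/day test compound (or 10 μg/kg/day 17-ethinylestradiol as reference) for 3 days; killed, uterus removed, trimmed and weighed; expressed as % uterine weight of 1% CMC control, mean ± SD; Student's t test.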

`CCCCCCCCCCCCCCC(C)=O` gave an Activity (Rattus norvegicus [1]) of 72%, an Activity (Rattus norvegicus [2]) of 145% and an Activity (Rattus norvegicus [3]) of 78%. For the same molecule, the Activity (Rattus norvegicus [4]) was 74%, the Activity (Rattus norvegicus [5]) was 229% and the Activity (Rattus norvegicus [6]) was 21.8 g/day. The Activity (Rattus norvegicus [7]) was 22.5 g/day, the Activity (Rattus norvegicus [8]) was 26.3 g/day and the Activity (Rattus norvegicus [9]) was 24.2 g/day. The Activity (Rattus norvegicus [10]) was 0.86%, the Activity (Rattus norvegicus [11]) was 0.39% and the Activity (Rattus norvegicus [12]) was 0.24%. The Activity (Rattus norvegicus [13]) was 101%, the Activity (Rattus norvegicus [14]) was 120% and the Activity (Rattus norvegicus [15]) was 101%. For the same molecule, the Activity (Rattus norvegicus [16]) was 97%, the Activity (Rattus norvegicus [17]) was 93% and the Activity (Rattus norvegicus [18]) was 92%. The Activity (Rattus norvegicus [19]) was 83%, the Activity (Rattus norvegicus [20]) was 77% and the Activity (Rattus norvegicus [21]) was 85%. The Activity (Rattus norvegicus [22]) was 17%, the Activity (Rattus norvegicus [23]) was 18% and the Activity (Rattus norvegicus [24]) was 85%. For the same molecule, the Activity (Rattus norvegicus [25]) was 89%, the LD50 [26] was 1750 mg/kg and the Activity (Rattus norvegicus [27]) was “Non-toxic”. For the same molecule, the Activity (Rattus norvegicus [28]) was “Non-toxic”, the Activity (Rattus norvegicus [29]) was “Non-toxic” and the Activity (Rattus norvegicus [30]) was 64%. The Activity (Rattus norvegicus [31]) was “Non-toxic”.
